In article PMC4872390 (The American journal of Chinese medicine, 2015):
Read-outs that look alike come from different tables or passages of the source.

Experiments:
[1] = assay type: in vivo; settings: mice, ABT vs. no ABT
[2] = ref Zhang et al., 2015, cited from earlier work
[3] = rats; ref Song et al., 2011; cited from earlier work
[4] = rats, ref Li et al., 2013b, cited from earlier work
2C19 = settings: 10 μM NBN; corresponding probe reaction; ref Linder et al., 2009; cited from earlier work
CYP 2C19 = CYP 2C19 (Homo sapiens, UniProt P33261); assay: Incubation of D or DA with recombinant human CYP 2C19; assay type: in vitro ADME; settings: for conversion to DOH or metabolites by 2C19 in the absence of NADPH: incubated in the absence of NADPH; for average velocity of 2C19 in the first 10 minutes: recombinant 2C19, substrate 6 μM
CYP 3A4 = CYP 3A4 (Homo sapiens, UniProt P08684); assay: Incubation of D or DA with recombinant human CYP 3A4; assay type: in vitro ADME; settings: recombinant 3A4; substrate 6 μM
[5] = system: human liver microsome (HLM); assay: In vitro metabolism in human liver microsomes; assay type: in vitro ADME; settings: substrate 6 μM, 60 minutes; for effect of NBN and ketoconazole together on metabolism by HLM: 10 μM NBN + 2 μM ketoconazole
Outline: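 Human liver microsomes at 1 mg/mL in 50 mM potassium phosphate (pH 7.4) with 1 mM NADPH and 6 μM substrate; final methanol 0.5% (v/v). Inhibitors came from DMSO stocks (DMSO at most 0.5% v/v). NBN at 10 μM and ketoconazole at 2 μM were added with the substrate. Incubated at 37°C for 1 hour, then extracted and quantitated. Three or more independent experiments.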

3A4 = settings: 1 μM ketoconazole; corresponding probe reaction; ref Linder et al., 2009; cited from earlier work
[6] = assay type: in vivo, human

Chain of CYP 2C19 (P33261 whole entry): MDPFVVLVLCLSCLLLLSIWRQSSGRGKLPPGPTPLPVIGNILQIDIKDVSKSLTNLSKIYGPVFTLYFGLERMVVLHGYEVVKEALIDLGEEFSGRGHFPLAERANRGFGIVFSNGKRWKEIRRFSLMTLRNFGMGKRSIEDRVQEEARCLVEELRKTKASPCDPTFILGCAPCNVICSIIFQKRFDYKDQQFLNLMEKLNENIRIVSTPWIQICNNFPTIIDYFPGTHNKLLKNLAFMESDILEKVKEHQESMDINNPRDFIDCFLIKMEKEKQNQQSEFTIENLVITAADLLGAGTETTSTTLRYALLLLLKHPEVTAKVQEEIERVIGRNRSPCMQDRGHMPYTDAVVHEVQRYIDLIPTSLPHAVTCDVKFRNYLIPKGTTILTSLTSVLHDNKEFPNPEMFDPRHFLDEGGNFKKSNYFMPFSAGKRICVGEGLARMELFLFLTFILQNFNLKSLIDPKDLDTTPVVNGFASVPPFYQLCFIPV
Chain of CYP 3A4 (P08684 whole entry): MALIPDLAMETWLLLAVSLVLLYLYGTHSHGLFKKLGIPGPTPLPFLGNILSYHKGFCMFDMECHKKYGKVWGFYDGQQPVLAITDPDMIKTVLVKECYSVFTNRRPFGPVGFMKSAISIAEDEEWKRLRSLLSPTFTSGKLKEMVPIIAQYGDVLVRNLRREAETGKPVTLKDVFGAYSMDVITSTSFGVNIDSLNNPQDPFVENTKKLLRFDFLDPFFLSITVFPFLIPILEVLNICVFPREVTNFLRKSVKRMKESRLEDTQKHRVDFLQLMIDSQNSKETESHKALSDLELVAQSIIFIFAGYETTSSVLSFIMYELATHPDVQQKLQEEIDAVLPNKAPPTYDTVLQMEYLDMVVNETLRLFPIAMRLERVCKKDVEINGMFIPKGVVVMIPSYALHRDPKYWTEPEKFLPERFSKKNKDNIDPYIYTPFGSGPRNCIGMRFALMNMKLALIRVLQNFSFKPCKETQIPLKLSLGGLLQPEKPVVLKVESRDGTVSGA

increase of plasma level by ABT pretreatment ([1]; 1 hour after D/DA dose)	increase of prostate content by ABT pretreatment ([1]; 1 hour after D/DA dose)	increase of plasma level by ABT pretreatment ([1]; 2 hours after D/DA dose)	increase of prostate content by ABT pretreatment ([1]; 2 hours after D/DA dose)	conversion to DOH or metabolites by 2C19 in the absence of NADPH (CYP 2C19)	average velocity of 2C19 in the first 10 minutes (CYP 2C19)	average velocity of 3A4 in the first 10 minutes (CYP 3A4)	effect of NBN and ketoconazole together on metabolism by HLM [5]	SMILES	also measured
1.5–2 fold	1.5–2 fold	1.5–2 fold	1.5–2 fold	–	–	–	–	CC1(C)Oc2cc3oc(=O)ccc3cc2C[C@@H]1O [DOH, decursinol]	urinary excretion of free DOH, share of D/DA ingested ([2]; human subjects): < 1%; absorption (AUC-oral dose vs. AUC-i.v.) [3]: ~ 45%; AUC of plasma DOH ([4]; equal moles by oral gavage): 65012 ng·h/mL; AUC ratio, DOH group vs. D/DA group ([4]; equal moles by oral gavage): ~ 2.4 fold; tmax of plasma DOH peak ([4]; oral gavage): ~ 0.7 h
–	–	–	–	–	–	–	–	CCC1(c2ccccc2)NC(=O)N(Cc2ccccc2)C1=O (single isomer, unassigned; (+)) [NBN, (+)-N-3-benzylnirvanol]	inhibition of 2C19 activity in HLM (2C19): 55%
32 fold	61 fold	26 fold	61 fold	not able to convert	60 pmol D or DA per minute per pmol CYP	4 pmol per minute per pmol CYP	additive manner	CC(C)=CC(=O)O[C@H]1Cc2cc3ccc(=O)oc3cc2OC1(C)C [D, decursin]	effect of 2C19 inhibitor NBN on metabolism by HLM ([5]; 10 μM NBN, 1 mg/mL HLM): retarded the disappearance of D
–	–	–	–	–	–	–	–	CC(=O)N1CCN(c2ccc(OCC3COC(Cn4ccnc4)(c4ccc(Cl)cc4Cl)O3)cc2)CC1 (centres unmarked) [ketoconazole]	inhibition of 3A4 activity in HLM (3A4): 59%
30 fold	18 fold	30 fold	48 fold	not able to convert	60 pmol D or DA per minute per pmol CYP	5 pmol per minute per pmol CYP	additive manner	C/C=C(/C)C(=O)O[C@H]1Cc2cc3ccc(=O)oc3cc2OC1(C)C [DA, decursinol angelate]	effect of 3A4 inhibitor ketoconazole (KCZ) on metabolism by HLM ([5]; 2 μM ketoconazole, 1 mg/mL HLM): greater extent of inhibition of DA conversion to DOH and metabolite N8; effect of 2C19*17 allele on plasma AUC0–48h ([6]; human subjects by CYP SNP genotype): trend of gene-dose effect; plasma AUC0–48h compared among three racial groups (Caucasian, Hispanic, Asian) ([6]; human subjects, Kruskal-Wallis test, p<0.05): statistically different among three groups; variation in the Cmax and AUC0–48h among subjects ([2]; healthy human subjects, single dose): ≤ 60 fold
